UCH37 inh = human UCH37 deubiquitinating enzyme inhibition | purified proteasome/UCH37, Ub-AMC cleavage fluorescence | inhibition, % (concentration not given with the values) | 330,000 compounds, 0.33% hits;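 active = mean inhibition over replicate wells above about 20%, limit read from the data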
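Material: human UCH37 enzyme supplied as purified proteasome complex. Measure: % inhibition of Ub-AMC cleavage fluorescence. Medium: pH 7.4 Tris-HCl (50 mM) with ovalbumin, ATP-MgCl2, DTT. Times: 30 min preincubation with enzyme, 25 min cleavage at room temperature. Detection: AMC fluorescence intensity at 355/460 nm.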
UBC13 polyUb = blocks human UBC13 polyubiquitin chain formation | P61088 | TR-FRET | inhibition, % at 20 µM | 330,000 compounds, 0.47% hits; in the data active = inhibition above about 45%, passing the limit was not always enough
Apaf1 inhib = inhibitors of human Apaf-1 apoptosome; 330,000 compounds, 0.71% hits; AID 489030; reconstituted apoptosome caspase-3 activity, DEVD-Rh110 fluorescence; O14727; inhibition, % at 20 µM; active = inhibition of at least 40% at 20 µM
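Material: biochemical Apaf-1 apoptosome reconstitution. Medium: Hepes buffer, pH 7.5. Also added: cytochrome c activation, bis-DEVD rhodamine 110 substrate. Timing: 30 min compound preincubation, 50 min activation, room temperature. Measured by: rhodamine 110 fluorescence at Ex 480/Em 540 nm.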
PREPL inh = human PREPL enzyme inhibition; Q4J6C6; recombinant PREPL, fluorescence polarization activity-based probe; inhibition, % at 5.96 µM; 320,000 compounds, 0.68% hits; AID 2751; in the data active = inhibition above about 43%
Target sequence (Q4J6C6 whole entry, looked up): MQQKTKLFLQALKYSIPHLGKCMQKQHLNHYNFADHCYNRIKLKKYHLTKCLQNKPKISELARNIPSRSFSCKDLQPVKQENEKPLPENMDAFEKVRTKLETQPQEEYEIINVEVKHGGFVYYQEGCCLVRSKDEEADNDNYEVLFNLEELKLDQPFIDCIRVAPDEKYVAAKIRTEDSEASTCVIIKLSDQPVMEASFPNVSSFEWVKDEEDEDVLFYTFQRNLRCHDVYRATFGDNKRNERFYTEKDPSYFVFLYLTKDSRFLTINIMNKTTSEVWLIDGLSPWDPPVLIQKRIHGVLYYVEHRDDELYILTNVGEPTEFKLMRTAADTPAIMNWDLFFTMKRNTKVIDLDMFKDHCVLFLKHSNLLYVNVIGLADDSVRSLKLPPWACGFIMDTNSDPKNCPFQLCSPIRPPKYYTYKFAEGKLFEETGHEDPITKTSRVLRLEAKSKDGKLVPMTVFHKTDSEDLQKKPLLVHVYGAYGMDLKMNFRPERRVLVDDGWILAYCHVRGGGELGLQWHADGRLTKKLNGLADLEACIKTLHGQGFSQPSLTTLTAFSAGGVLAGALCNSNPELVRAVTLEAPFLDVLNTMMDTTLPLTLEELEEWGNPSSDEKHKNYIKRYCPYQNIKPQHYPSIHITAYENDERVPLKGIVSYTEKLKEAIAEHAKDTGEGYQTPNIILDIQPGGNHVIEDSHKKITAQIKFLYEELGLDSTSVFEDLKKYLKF
Casp3 UBC13 ctr = caspase-3 inhibition (UBC13 counter-screen) | shares compounds with UBC13 polyUb | Recombinant caspase-3, Caspase-Glo 3/7 luminescence, 60 min | inhibition, % at 20 µM | 1,400 compounds, 4% hits;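 active = mean inhibition across replicates above about 26%, limit read from the data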
UBC13 confirm = confirmation of human UBC13 polyubiquitin inhibitors; AID 488859; shares compounds with UBC13 polyUb; inhibition, % at 10 µM; UBC13 polyubiquitination, TR-FRET, biochemical; 1,400 compounds, 68% hits; in the data active = inhibition above about 45%
Numbers stand for hits; – = inactive; · = no result shown. Compounds with a hit are over-represented: about 1.5% of the library has one in this group of screens.

SMILES	UCH37 inh	UBC13 polyUb	Apaf1 inhib	PREPL inh	Casp3 UBC13 ctr	UBC13 confirm
CC(C)N1CCc2c(sc(NC(=O)c3cc(-c4cccs4)nc4ccccc34)c2C(N)=O)C1	·	54	61	–	–	49
COc1cc(C(CCN2CCCC2)c2c(OC)cc(OC)c3c(-c4ccccc4)cc(=O)oc23)cc(OC)c1OC (stereo not drawn)	–	46	–	–	–	–
Cc1ccc(Nc2nnc(-c3ccccc3N)o2)cc1C	–	46	–	–	39	–
COc1cccc(C2CC(c3cccc(OC)c3)n3nc(N)nc3N2)c1 (stereo not drawn)	–	–	–	–	·	·
COc1ccc(C(CCN2CCCC2)c2c(OC)cc(OC)c3c(-c4ccccc4)cc(=O)oc23)cc1 (stereo not drawn)	–	67	–	–	–	–
CCOc1ccc(-c2[nH]ncc2Oc2cccc(OC)c2)c(O)c1	–	63	–	–	–	60
COc1ccc(C=Nn2cnc3c([nH]c4ccc(C)cc43)c2=O)cc1CN1CCCC1	–	·	·	·	·	·
Cn1c(=O)c2c(ncn2Cc2cccc(Cl)c2)n(C)c1=O	–	74	–	–	–	75
Cc1ccc2c(n1)CC(C)(C)CC2=O	–	47	–	–	–	–
CCOc1ccc(Cl)cc1C=NNC(=O)c1ccccc1	–	·	·	·	·	·
CN(C)CCCn1cnc2c(c1=N)C(c1ccccc1)c1ccc3ccccc3c1O2 (stereo not drawn)	–	71	–	–	–	82
Cc1nn(-c2ccccc2)c(C)c1C=NNc1nc2ccccc2[nH]1	–	·	·	·	·	·
CC(C)c1nc(N2CCN(C(=O)c3ccco3)CC2)c(C#N)c2c1COC(C)(C)C2	–	–	–	–	·	·
CC(=NNc1ccc([N+](=O)[O-])cc1)c1ccc(N2CCOCC2)cc1	–	·	·	·	·	·
Nc1nonc1-n1nnc(C(=O)NN=Cc2ccccc2Br)c1CN1CCCC1	–	·	·	·	·	·
O=C(CC12CC3CC(CC(C3)C1)C2)NN=Cc1ccc([N+](=O)[O-])o1	–	·	·	·	·	·
CCc1cc(C(=O)NN=Cc2ccc(OC)cc2)c2ccccc2n1	–	·	·	·	·	·
CC[C@H](C)[C@@H]1NC(=O)c2cc([N+](=O)[O-])cc(I)c2NCC[C@@H](C(N)=O)NC(=O)[C@H](CCCN=C(N)N)NC1=O	–	–	–	–	·	·
CCN(CC)CCC(c1ccc(N(C)C)cc1)c1c(OC)cc(OC)c2c(-c3ccccc3)cc(=O)oc12 (stereo not drawn)	–	50	–	–	–	–
Cc1ccc(NC(=O)C[n+]2ccn(C3=C([O-])c4ccccc4C3=O)c2)cc1	–	74	–	–	–	65
O=C(NN=Cc1cccs1)c1n[nH]c2c1CCC2	–	·	·	·	·	·
COc1cc(OC)c2c(-c3ccccc3)cc(=O)oc2c1C(CCN1CCCC1)c1ccc2c(c1)OCO2 (stereo not drawn)	–	52	49	–	–	–
COC(=O)C=c1sc2n(c1=O)CCN=2	–	·	·	·	·	·
CCc1ccc2nc(N(CCCN(C)C)C(=O)c3ccc(S(=O)(=O)N4CCc5ccccc5C4)cc3)sc2c1	·	87	–	–	–	114
CN(C)CCOc1ccc(-c2c(-c3ccccc3)sc3ccccc23)cc1	–	82	77	–	–	90
SMILES	UCH37 inh	UBC13 polyUb	Apaf1 inhib	PREPL inh	Casp3 UBC13 ctr	UBC13 confirm
CCCCCc1cc(=O)oc2c(C(CCN(CC)CC)c3cc(OC)c(OC)c(OC)c3)c(OC)cc(OC)c12 (stereo not drawn)	–	85	–	–	–	73
CC1CCN(c2c(NCc3ccc(C(=O)N4CCN(C5CCCCC5)CC4)cc3)c(=O)c2=O)CC1	–	69	–	–	–	58
C[C@@H]1CN(S(=O)(=O)C(C)(C)C)[C@@H](CCO)/C1=C\c1ccccc1	–	·	·	·	·	·
CC(C)(C)c1cc(C(=O)N/N=C/c2ccccn2)n[nH]1	·	62	–	–	–	–
CCN1CCc2c(sc(N)c2C#N)C1	–	–	–	–	·	·
CCOC(=O)c1c(NC(=O)C(NCCN(C)C)c2ccccc2)sc2c1CCCC2 (stereo not drawn)	–	48	–	–	–	88

High-throughput results: PubChem BioAssay, several laboratories
